Measured values: ChEMBL document CHEMBL1759987, “2-Acylamino-5-chlorobenzophenones with enhanced selectivity towards malaria parasites” (Eur J Med Chem, 2011)

Assays:
[1] = Selectivity index, CC50 for HeLa cells to IC50 for Plasmodium falciparum; format: functional
[2] = Cytotoxicity in human HeLa cells assessed as cell viability after 72 hrs; format: cell-based
Summary of the method: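 HeLa cells grown in RPMI 1640 with 10% heat-inactivated FBS and gentamicin at 37 °C. About 10,000 cells seeded per well, preincubated 48 h without compound. DMSO stocks (10 mg/ml) diluted 1:200 in medium and added, then 72 h at 37 °C, 5% CO2. Cells fixed with glutaraldehyde, stained with 0.05% methylene blue, eluted with 0.33 M HCl, OD read at 660 nm.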

Plasmodium falciparum = assay: Antiplasmodial activity against multidrug- resistant Plasmodium falciparum Dd2 assessed as inhibition of [3H]hypoxanthine incorporation after 72 hrs; format: functional, organism-based
Summary of the method: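 Dd2 parasites kept in continuous culture and sorbitol-synchronized, then exposed to a range of concentrations for 72 h. Growth read by [3H]-hypoxanthine incorporation and converted to percent inhibition. IC50 taken from sigmoidal dose-response curves fitted with a Hill function. At least three independent repeats, reported as mean ± SEM.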

Row | SMILES | Ratio CC50/IC50 [1] | CC50 at 72 h [2] [µM] | IC50 (Plasmodium falciparum) [µM]
1 | Cl.N[C@@H](C(=O)Nc1ccc(Cl)cc1C(=O)c1ccccc1)c1ccccc1 | 1 | 12 | 9.25
2 | Cl.N[C@H](C(=O)Nc1ccc(Cl)cc1C(=O)c1ccccc1)c1ccccc1 | 3 | 43 | > 16
3 | CC(C)(C)OC(=O)N[C@@H](C(=O)Nc1ccc(Cl)cc1C(=O)c1ccccc1)c1ccccc1 | 17 | > 108 | 6.18
4 | CC(C)(C)OC(=O)N[C@H](C(=O)Nc1ccc(Cl)cc1C(=O)c1ccccc1)c1ccccc1 | 13 | > 108 | 8.47
5 | CN1CCN(C(=O)N[C@@H](C(=O)Nc2ccc(Cl)cc2C(=O)c2ccccc2)c2ccccc2)CC1 | 45 | 60 | 1.35
6 | CC(C)(C)OC(=O)N1CCN(C(C(=O)Nc2ccc(Cl)cc2C(=O)c2ccccc2)c2ccccc2)CC1 (centres undefined) | 11 | > 94 | 8.21
7 | O=C(c1ccccc1)c1cc(Cl)ccc1NC(=O)C(c1ccccc1)N1CCSCC1 (racemic) | 10 | > 111 | 11.5
8 | O=C(c1ccccc1)c1cc(Cl)ccc1NC(=O)C(c1ccccc1)N1CCC(CCO)CC1 (racemic) | 1 | 19 | 15
9 | CCCN1CCN(C(C(=O)Nc2ccc(Cl)cc2C(=O)c2ccccc2)c2ccccc2)CC1 (racemic) | 6 | 38 | 6.23
10 | COC(=O)CN1CCN(C(C(=O)Nc2ccc(Cl)cc2C(=O)c2ccccc2)c2ccccc2)CC1 (racemic) | 33 | > 99 | > 3
11 | O=C(O)CN1CCN(C(C(=O)Nc2ccc(Cl)cc2C(=O)c2ccccc2)c2ccccc2)CC1 (racemic) | 34 | > 102 | > 3
12 | NC(=O)CN1CCN(C(C(=O)Nc2ccc(Cl)cc2C(=O)c2ccccc2)c2ccccc2)CC1 (racemic) | 22 | 65 | 3.32
13 | CC(C)NC(=O)CN1CCN(C(C(=O)Nc2ccc(Cl)cc2C(=O)c2ccccc2)c2ccccc2)CC1 (racemic) | 41 | 40 | 0.98
14 | CN(C)CCN1CCN(C(C(=O)Nc2ccc(Cl)cc2C(=O)c2ccccc2)c2ccccc2)CC1 (racemic) | 15 | 39 | 2.56
15 | O=C(c1ccccc1)c1cc(Cl)ccc1NC(=O)C(c1ccc(F)cc1)N1CCN(CCO)CC1 (racemic) | 45 | 38 | 0.84
16 | O=C(c1ccccc1)c1cc(Cl)ccc1NC(=O)C(c1ccc(C(F)(F)F)cc1)N1CCN(CCO)CC1 (racemic) | 28 | 17 | 0.6
17 | O=C(c1ccccc1)c1cc(Cl)ccc1NC(=O)C(c1ccc(Br)cc1)N1CCN(CCO)CC1 (racemic) | 31 | 17 | 0.56
18 | O=C(c1ccccc1)c1cc(Cl)ccc1NC(=O)C(c1ccc(-c2ccccc2)cc1)N1CCN(CCO)CC1 (racemic) | 59 | 16 | 0.28
19 | O=C(c1ccccc1)c1cc(Cl)ccc1NC(=O)C(c1cccc2ccccc12)N1CCN(CCO)CC1 (racemic) | 18 | 17 | 0.95

Row | SMILES | Ratio CC50/IC50 [1] | CC50 at 72 h [2] [µM] | IC50 (Plasmodium falciparum) [µM]
20 | O=C(c1ccccc1)c1cc(Cl)ccc1NC(=O)C(c1ccc2ccccc2c1)N1CCN(CCO)CC1 (racemic) | 94 | 17 | 0.18
21 | O=C(c1ccccc1)c1cc(Cl)ccc1NC(=O)C(c1ccccc1)N1CCOCC1 (racemic) | 6 | 39 | 6.72
22 | O=C(c1ccccc1)c1cc(Cl)ccc1NC(=O)C(c1ccccc1)N1CC[S+]([O-])CC1 (racemic) | 8 | 71 | 9.02
23 | O=C(c1ccccc1)c1cc(Cl)ccc1NC(=O)C(c1ccccc1)n1ccnc1 (racemic) | 12 | 55 | 4.51
24 | Cl.NC(C(=O)Nc1ccc(Cl)cc1C(=O)c1ccccc1)c1ccccc1 (racemic) | 6 | 37 | 6.71
25 | NC(CO)C(=O)Nc1ccc(Cl)cc1C(=O)c1ccccc1 (racemic) | – | – | > 20
26 | Cl.NC(Cc1ccccc1)C(=O)Nc1ccc(Cl)cc1C(=O)c1ccccc1 (racemic) | 3 | 38 | 14.1
27 | O=C(c1ccccc1)c1cc(Cl)ccc1NC(=O)C(c1ccccc1)N1CCN(c2ccccc2)CC1 (racemic) | 5 | > 98 | > 20
28 | O=C(c1ccccc1)c1cc(Cl)ccc1NC(=O)C(c1ccccc1)N1CCN(c2ccc([N+](=O)[O-])cc2)CC1 (racemic) | 5 | > 90 | > 20
29 | O=C(c1ccccc1)c1cc(Cl)ccc1NC(=O)C(c1ccccc1)N1CCN(Cc2ccccc2)CC1 (racemic) | 6 | > 118 | > 20
30 | O=CN1CCN(C(C(=O)Nc2ccc(Cl)cc2C(=O)c2ccccc2)c2ccccc2)CC1 (racemic) | 13 | 50 | 3.77
31 | CCOC(=O)N1CCN(C(C(=O)Nc2ccc(Cl)cc2C(=O)c2ccccc2)c2ccccc2)CC1 (racemic) | 15 | 64 | 4.26
32 | O=C(c1ccccc1)c1cc(Cl)ccc1NC(=O)C(c1ccccc1)N1CCN(CCO)CC1 (racemic) | 150 | 49 | 0.33
33 | O=C(c1ccccc1)c1cc(Cl)ccc1NC(=O)C(c1ccccc1)N1CCCCC1 (racemic) | 6 | 63 | 10.2
34 | O=C1CCN(C(C(=O)Nc2ccc(Cl)cc2C(=O)c2ccccc2)c2ccccc2)CC1 (racemic) | 4 | 27 | 7.43
35 | CN1CCN(C(C(=O)Nc2ccc(Cl)cc2C(=O)c2ccccc2)c2ccccc2)CC1 (racemic) | 18 | 63 | 3.54
36 | CCN1CCN(C(C(=O)Nc2ccc(Cl)cc2C(=O)c2ccccc2)c2ccccc2)CC1 (racemic) | 21 | 76 | 3.62
37 | CN1CCN(C(=O)NC(C(=O)Nc2ccc(Cl)cc2C(=O)c2ccccc2)c2ccccc2)CC1 (single isomer, unassigned) | 17 | 72 | 4.21
